The text below walks through data of ChEMBL document CHEMBL2021900, “Discovery of cariprazine (RGH-188): a novel antipsychotic acting on dopamine D3/D2 receptors” (Bioorg Med Chem Lett, 2012).

One data set addresses D(2) dopamine receptor (Rattus norvegicus, UniProt P61169). In words: Displacement of [3H]spiperone from dopamine D2 receptor in rat striatal membranes. It is filed as cell membranes, Membrane. The method, boiled down:
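Rat striatal membranes; [3H]spiperone 0.7 nM as radioligand; nonspecific binding defined with (+)-butaclamol. Ki values are means of two to four independent experiments, each with at least six concentrations in duplicate.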

Another data set addresses D(3) dopamine receptor (Rattus norvegicus, UniProt P19020). In words: Displacement of [3H]spiperone from rat recombinant dopamine D3 receptor expressed in Sf9 cells.
Another data set has as its system Mus musculus. Description: Antipsychotic activity in po dosed CD1 mouse assessed as reduction of apomorphine-induced climbing behaviour administered 1 hr before apomorphine challenge measured after 10 to 16 mins. It is filed as functional.
For data set [1], the species on record is Rattus norvegicus. In words: Selectivity ratio of Ki for adrenergic alpha-1 receptor in rat cerebral cortical membranes to Ki for rat recombinant dopamine D3 receptor. Format: cell membranes. The settings on record: Membrane.
In data set [2] the target is T1, Adrenergic receptor alpha-1 (Rattus norvegicus, UniProt P15823+P23944+P43140).
T1 sequence (P15823 whole entry): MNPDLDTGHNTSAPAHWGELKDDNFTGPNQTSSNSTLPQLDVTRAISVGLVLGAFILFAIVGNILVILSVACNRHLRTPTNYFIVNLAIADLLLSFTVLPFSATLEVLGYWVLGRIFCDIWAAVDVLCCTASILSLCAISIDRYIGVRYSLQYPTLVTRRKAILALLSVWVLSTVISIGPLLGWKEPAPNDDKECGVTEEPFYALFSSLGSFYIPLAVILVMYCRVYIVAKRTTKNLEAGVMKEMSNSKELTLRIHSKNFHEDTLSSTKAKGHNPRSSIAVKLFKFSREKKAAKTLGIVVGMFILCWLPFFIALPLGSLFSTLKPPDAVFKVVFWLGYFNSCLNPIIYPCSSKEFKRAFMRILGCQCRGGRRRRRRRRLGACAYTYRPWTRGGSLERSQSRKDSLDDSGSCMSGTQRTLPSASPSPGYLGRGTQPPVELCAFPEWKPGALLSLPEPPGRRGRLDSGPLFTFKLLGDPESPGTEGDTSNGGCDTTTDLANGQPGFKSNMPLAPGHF
T1 sequence (P23944 whole entry): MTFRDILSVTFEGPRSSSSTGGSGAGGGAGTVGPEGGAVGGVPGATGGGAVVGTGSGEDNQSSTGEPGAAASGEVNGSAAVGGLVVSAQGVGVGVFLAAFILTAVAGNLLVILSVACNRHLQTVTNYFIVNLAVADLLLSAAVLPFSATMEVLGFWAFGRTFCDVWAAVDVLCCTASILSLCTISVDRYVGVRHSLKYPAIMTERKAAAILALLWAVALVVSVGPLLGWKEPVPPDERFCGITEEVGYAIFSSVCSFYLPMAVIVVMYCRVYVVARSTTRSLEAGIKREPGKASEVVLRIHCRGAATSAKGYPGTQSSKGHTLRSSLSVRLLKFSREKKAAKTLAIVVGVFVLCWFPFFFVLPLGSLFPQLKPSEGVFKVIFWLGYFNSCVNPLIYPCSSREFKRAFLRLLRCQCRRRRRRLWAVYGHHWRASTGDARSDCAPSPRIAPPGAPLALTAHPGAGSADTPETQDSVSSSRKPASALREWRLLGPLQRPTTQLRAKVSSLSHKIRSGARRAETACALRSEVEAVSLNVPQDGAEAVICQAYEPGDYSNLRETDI
T1 sequence (P43140 whole entry): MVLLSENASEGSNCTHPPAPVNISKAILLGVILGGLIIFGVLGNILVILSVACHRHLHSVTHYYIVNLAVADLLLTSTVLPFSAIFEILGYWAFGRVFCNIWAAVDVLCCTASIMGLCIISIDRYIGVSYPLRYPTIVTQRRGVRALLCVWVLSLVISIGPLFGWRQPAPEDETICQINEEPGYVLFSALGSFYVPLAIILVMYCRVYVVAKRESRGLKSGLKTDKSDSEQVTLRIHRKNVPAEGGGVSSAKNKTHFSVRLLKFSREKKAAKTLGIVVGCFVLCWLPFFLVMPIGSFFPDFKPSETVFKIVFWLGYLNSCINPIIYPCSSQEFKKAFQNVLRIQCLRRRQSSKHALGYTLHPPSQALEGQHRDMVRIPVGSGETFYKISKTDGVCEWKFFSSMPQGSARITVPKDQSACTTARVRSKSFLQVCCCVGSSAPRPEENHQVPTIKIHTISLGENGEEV
Description: Displacement of [3H]-prazosin from adrenergic alpha-1 receptor in rat cerebral cortical membranes. It is filed as cell membranes, Membrane. The gist of the method:
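Alpha-1 binding used rat cerebral cortical membranes with [3H]prazosin 0.5 nM, with phentolamine defining nonspecific binding. Ki values are means of two to four independent experiments, each with at least six concentrations in duplicate.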
On the technique in general: Displacement assays read how much labelled ligand stays bound in the presence of the test substance.

Data set [3] in a line: Metabolic stability in rat liver microsomes at 2.5 uM measured up to 20 mins. The settings on record: read-out: Stability. Format: ADME, Microsome. The method, boiled down:
(§1)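 Compound incubated for up to 20 min with human or rat liver microsomes. Substrate consumption was followed over time; the plot was linear and was analysed by linear regression.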

The nature of data set [4]: Metabolic stability in human liver microsomes at 2.5 uM measured up to 20 mins. It is filed as ADME, Microsome. The settings on record: read-out: Stability. The method, boiled down: as §1
Data set [5] can be described thus: Cmax in rat. Format: ADME, organism-based. The following applies: in vivo.
The subject of data set [6] is Rattus norvegicus. Description: Induction of catalepsy in po dosed rat. It is filed as organism-based. The following applies: in vivo.
Another data set addresses D(1B) dopamine receptor (Homo sapiens, UniProt P21918). Description: Binding affinity to human dopamine D5 receptor.
Data set [7] is described as follows: Binding affinity to human dopamine D4.2 receptor.
In the next data set the target is D(1A) dopamine receptor (Rattus norvegicus, UniProt P18901). In words: Binding affinity to rat dopamine D1 receptor.
Chain of D(1A) dopamine receptor (P18901 whole entry): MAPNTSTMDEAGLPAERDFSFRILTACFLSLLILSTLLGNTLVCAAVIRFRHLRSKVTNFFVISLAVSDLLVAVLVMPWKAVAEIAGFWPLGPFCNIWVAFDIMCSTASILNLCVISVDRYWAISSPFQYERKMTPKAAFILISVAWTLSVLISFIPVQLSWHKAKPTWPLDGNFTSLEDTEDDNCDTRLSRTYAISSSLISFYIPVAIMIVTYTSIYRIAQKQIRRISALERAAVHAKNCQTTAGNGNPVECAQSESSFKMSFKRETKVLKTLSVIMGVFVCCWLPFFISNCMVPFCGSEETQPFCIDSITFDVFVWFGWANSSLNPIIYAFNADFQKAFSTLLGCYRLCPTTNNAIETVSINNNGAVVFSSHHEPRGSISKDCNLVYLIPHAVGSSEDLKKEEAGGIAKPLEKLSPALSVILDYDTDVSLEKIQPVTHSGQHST
The nature of data set [8]: Tmax in rat brain. It is filed as ADME, tissue-based.
Data set [9] can be described thus: Oral bioavailability in rat. It is filed as ADME, organism-based. The following applies: in vivo.
The nature of data set [10]: Ratio of drug level in brain to plasma in iv or po dosed rat. The settings on record: read-out: BPR. Format: ADME, organism-based.
Data set [11] can be described thus: Apparent terminal half life in iv or po dosed rat. It is filed as ADME, organism-based. The following applies: in vivo, read-out: betat1/2(app) (converted).

Usually IC50 stands for the concentration that gives 50% inhibition. A word on the ED50: it is the dose that gives a 50% effect, or the effect in half of the subjects. As usually defined, the Ki is the dissociation constant of the complex between target and ligand, obtained from inhibition or displacement. Broadly, the Cmax is the maximum level reached in the sampled fluid or tissue. What is called Tmax is the time from dosing to the highest level. A word on the bioavailability: it is the share of a dose that reaches the circulation, judged against a reference dose that is usually intravenous. Read a low bioavailability as poor availability.

Molecules are shown by their SMILES.

Chain of D(3) dopamine receptor (P19020 whole entry): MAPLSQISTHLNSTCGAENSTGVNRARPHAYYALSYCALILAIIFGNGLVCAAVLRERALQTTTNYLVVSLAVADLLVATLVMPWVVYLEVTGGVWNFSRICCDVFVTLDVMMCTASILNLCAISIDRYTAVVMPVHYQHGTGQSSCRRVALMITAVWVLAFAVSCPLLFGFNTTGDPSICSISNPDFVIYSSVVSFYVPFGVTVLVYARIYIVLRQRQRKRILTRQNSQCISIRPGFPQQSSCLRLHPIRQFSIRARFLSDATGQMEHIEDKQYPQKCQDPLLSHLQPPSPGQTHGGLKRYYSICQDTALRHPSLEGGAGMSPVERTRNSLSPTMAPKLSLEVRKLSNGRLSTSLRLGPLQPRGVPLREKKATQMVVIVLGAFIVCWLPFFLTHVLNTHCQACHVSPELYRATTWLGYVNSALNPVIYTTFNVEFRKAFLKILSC
Chain of D(2) dopamine receptor (P61169 whole entry): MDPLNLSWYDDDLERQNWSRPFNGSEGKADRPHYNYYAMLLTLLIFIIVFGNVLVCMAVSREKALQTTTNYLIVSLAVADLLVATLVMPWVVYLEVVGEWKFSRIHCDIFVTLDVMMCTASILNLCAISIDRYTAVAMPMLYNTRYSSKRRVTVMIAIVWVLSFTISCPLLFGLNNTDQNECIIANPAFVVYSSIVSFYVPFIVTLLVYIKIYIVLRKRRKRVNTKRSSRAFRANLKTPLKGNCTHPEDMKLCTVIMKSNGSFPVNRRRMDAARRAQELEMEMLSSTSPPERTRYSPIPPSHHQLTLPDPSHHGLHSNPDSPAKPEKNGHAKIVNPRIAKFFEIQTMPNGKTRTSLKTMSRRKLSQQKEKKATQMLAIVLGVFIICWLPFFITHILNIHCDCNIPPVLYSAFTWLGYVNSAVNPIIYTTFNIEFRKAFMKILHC
Chain of D(1B) dopamine receptor (P21918 whole entry): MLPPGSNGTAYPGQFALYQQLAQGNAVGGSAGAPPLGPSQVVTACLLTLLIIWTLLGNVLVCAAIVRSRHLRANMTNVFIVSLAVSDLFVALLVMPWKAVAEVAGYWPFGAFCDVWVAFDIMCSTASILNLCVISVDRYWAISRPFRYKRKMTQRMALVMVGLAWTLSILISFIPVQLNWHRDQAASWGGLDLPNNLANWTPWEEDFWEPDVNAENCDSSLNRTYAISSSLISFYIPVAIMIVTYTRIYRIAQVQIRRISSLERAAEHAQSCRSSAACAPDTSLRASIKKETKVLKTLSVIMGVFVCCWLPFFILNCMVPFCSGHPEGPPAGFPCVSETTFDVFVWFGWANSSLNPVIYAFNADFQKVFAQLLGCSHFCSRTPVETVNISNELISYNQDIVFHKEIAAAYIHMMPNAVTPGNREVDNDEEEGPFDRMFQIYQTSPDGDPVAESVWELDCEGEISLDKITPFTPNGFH

`CC(=O)N[C@H]1CC[C@H](CCN2CCN(c3cccc(Cl)c3Cl)CC2)CC1`: the IC50 is 2.3 nM at D(2) dopamine receptor and 0.29 nM on D(3) dopamine receptor. Also, the ED50 with Mus musculus is 0.17 mg/kg.

For the compound `CCNC(=O)N[C@H]1CC[C@H](CCN2CCN(c3cccc(Cl)c3Cl)CC2)CC1`, the values for the half-inhibitory concentration (IC50) at D(2) dopamine receptor and on D(3) dopamine receptor were 16.9 nM and 0.34 nM, respectively. Moreover, the 50% effective dose (ED50) in the data set with Mus musculus came out at 0.38 mg/kg.

In the case of `CN(C)C(=O)N[C@H]1CC[C@H](CCN2CCN(c3cc(Cl)ccc3Cl)CC2)CC1`, the Ratio Ki in the data set filed under Rattus norvegicus [1] was 52.8. In addition, the Ki on D(2) dopamine receptor came out at 8.2 nM; in data set [2] it was 34.9 nM; at D(3) dopamine receptor, 0.66 nM.

As to `CCOC(=O)N[C@H]1CC[C@H](CCN2CCN(Cc3cccc(C(F)(F)F)c3)CC2)CC1`, the IC50 on D(2) dopamine receptor was 25 nM; on D(3) dopamine receptor, 5.1 nM. For the same compound, the ED50 in the data set on Mus musculus stood at 5.37 mg/kg.

`CN(C)C(=O)N[C@H]1CC[C@H](CCN2CCN(c3ccc(Cl)c(Cl)c3)CC2)CC1`: the Ratio Ki in the data set filed under Rattus norvegicus [1] amounted to 8.9. The results for the inhibition constant (Ki) (at D(2) dopamine receptor; in data set [2]; on D(3) dopamine receptor) were 110 nM, 29.6 nM and 3.3 nM, respectively.

`CN(C)C(=O)N[C@H]1CC[C@H](CCN2CCN(c3cc(Cl)cc(Cl)c3)CC2)CC1`: the remaining at 20 min, 2.5 µM in [3] is 73%; in data set [4], 58%.

On to `CS(=O)(=O)N[C@H]1CC[C@H](CCN2CCN(Cc3cccc(C(F)(F)F)c3)CC2)CC1`, for which the IC50 came to 158 nM on D(2) dopamine receptor and 11 nM on D(3) dopamine receptor. Further, the median effective dose (ED50) in the data set with Mus musculus is 1.34 mg/kg.

For `CC(=O)N[C@H]1CC[C@H](CCN2CCN(c3cc(C#N)cc(C(F)(F)F)c3)CC2)CC1`, the figures for the 50% inhibitory concentration (IC50) on D(2) dopamine receptor and at D(3) dopamine receptor were 143 nM and 1.9 nM, respectively. The ED50 in the data set on Mus musculus was found to be 1.54 mg/kg.

With `CN(C)C(=O)N[C@H]1CC[C@H](CCN2CCN(c3ccc(Cl)cc3Cl)CC2)CC1`, in the data set filed under Rattus norvegicus [1], the Ratio Ki worked out at 28.9. Also, the inhibition constant (Ki) at D(2) dopamine receptor is 106 nM; in data set [2], 156 nM; at D(3) dopamine receptor, 5.4 nM.

Turning to `CN(C)C(=O)N[C@H]1CC[C@H](CCN2CCN(c3cccc(Cl)c3Cl)CC2)CC1.Cl` [CARIPRAZINE HYDROCHLORIDE], in [5], the peak level (Cmax) was 91 ng/mL. Further, the results for the remaining at 20 min, 2.5 µM in [3] and in [4] were 93% and 96%, respectively. Besides, the concentration for half-maximal inhibition (IC50) on D(2) dopamine receptor is […]; at D(1B) dopamine receptor, above 1000 nM; in data set [7], above 1000 nM; on D(1A) dopamine receptor, above 1000 nM. This compound also showed an MED in the data set with Rattus norvegicus [6] above 85 mg/kg. Moreover, in data set [2], the Ki stood at 214 nM. Moreover, the Tmax in [8] is 0.5 h. Besides, in data set [9], the bioavailability was 52%. Also, the Kp in [10] is 7.6. Further, the half-life in data set [11] was 2 h.
